These results are taken from ChEMBL document CHEMBL3102821, “Lignans from the aerial parts of Saururus chinensis: isolation, structural characterization, and their effects on platelet aggregation” (J Nat Prod, 2014).

Calls of active or inactive are those of the source. The calls are words filed in the database; no cut-off is given here.

A short description of assay [1]: Antiplatelet activity against New Zealand white rabbit platelets assessed as inhibition of arachidonic acid-induced platelet aggregation preincubated at 100 uM for 2 mins before challenge […] by spectrophotometry. The class given is functional. The settings on record: Oryctolagus cuniculus. Put shortly:
(§1)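 Resuspended in Tyrode's with 1 mM Ca2+ at 2.5 × 10^8/mL, stirred at 900 rpm. Sample in DMSO (0.5% final) for 2 min at 37 °C, then ADP 20 μM, AA 100 μM or PAF 10 nM. Read-out: maximal turbidimetric light-transmission rise within 4 min. Inhibition is calculated against vehicle.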

Assay [2] can be described thus: Antiplatelet activity against New Zealand white rabbit platelets assessed as inhibition of PAF-induced platelet aggregation preincubated at 100 uM for 2 mins before challenge […] by spectrophotometry. The class given is functional. The conditions noted are these: Oryctolagus cuniculus. The gist of the method: as §1
Assay [3] can be described thus: Antiplatelet activity against New Zealand white rabbit platelets assessed as inhibition of arachidonic acid-induced platelet aggregation preincubated for 2 mins before challenge […] by spectrophotometry. The format is functional, cell-based. The conditions noted are these: Oryctolagus cuniculus. The gist of the method:
(§2)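 Washed rabbit platelets: PRP made with 5 mM EDTA (final), then washed in Ca2+-free Tyrode's with 0.35% BSA, heparin and apyrase at 37 °C for 20 min. Resuspended in Tyrode's with 1 mM Ca2+ at 2.5 × 10^8/mL, stirred at 900 rpm. Sample in DMSO (0.5% final) for 2 min at 37 °C, then ADP 20 μM, AA 100 μM or PAF 10 nM. Read-out: maximal turbidimetric light-transmission rise within 4 min. Inhibition is calculated against vehicle.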

Assay [4] in a line: (§3) Antiplatelet activity against New Zealand white rabbit platelets assessed as inhibition of ADP-induced platelet aggregation preincubated at 100 uM for 2 mins before challenge […] by spectrophotometry. The format is functional. The conditions noted are these: Oryctolagus cuniculus. Put shortly:
as §1

Assay [5] is described as follows: Antiplatelet activity against New Zealand white rabbit platelets assessed as inhibition of ADP-induced platelet aggregation preincubated for 2 mins before challenge […] by spectrophotometry. The class given is functional, cell-based. The conditions noted are these: Oryctolagus cuniculus. Put shortly: as §1
In assay [6] the test system is Platelet. The assay is described as §3. The settings on record: Oryctolagus cuniculus. The class given is functional. The gist of the method:
as §1

In assay [7] the test system is Platelet. As to the kind of experiment: Prothrombotic activity in New Zealand white rabbit platelets assessed as increase in platelet aggregation at 100 uM by spectrophotometry. The format is functional, Oryctolagus cuniculus. The gist of the method: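 Washed rabbit platelets are prepared the same way: 2.5 × 10^8/mL in Tyrode's with 1 mM Ca2+, stirred at 900 rpm at 37 °C, DMSO fixed at 0.5% final. Compound is added alone, with no agonist. Aggregation is read turbidimetrically as light transmission, with suspension set as 0% and buffer as 100%. The result is reported as % increase in aggregation.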

A short description of assay [8]: Antiplatelet activity against New Zealand white rabbit platelets assessed as inhibition of PAF-induced platelet aggregation preincubated for 2 mins before challenge […] by spectrophotometry. The settings on record: Oryctolagus cuniculus. The class given is functional, cell-based. The gist of the method: as §2
Another assay is described as follows: cells. The settings on record: Oryctolagus cuniculus, New Zealand white, Platelet, read-out: INH.
A short description of assay [9]: Antiplatelet activity against New Zealand white rabbit platelets assessed as inhibition of PAF-induced platelet aggregation preincubated at 10 uM for 2 mins before challenge […] by spectrophotometry. The format is functional. The conditions noted are these: Oryctolagus cuniculus. Put shortly:
as §2

With `C[C@@H]1[C@@H](c2ccc3c(c2)OCO3)c2c(c(O)cc3c2OCO3)C[C@H]1C`, the inhibition at 100 µM in assay [1] worked out at 83.7%; in assay [2] it was 0.6%; in [4], 84%. Moreover, the IC50 in [3] came to 71.4 µM; in assay [5] it was 40.3 µM.
`CC(=O)Oc1ccccc1C(=O)O` [ASPIRIN]: in assay [1], the inhibition at 100 µM turned out to be 99.7%.
Regarding `C[C@@H]1[C@H]2c3cc4c(cc3O[C@@]35OCOC3=CC(=O)[C@H](C[C@H]1C)[C@H]25)OCO4` [SAUCHINONE A], the inhibition at 100 µM in assay [1] was 28.2%; in [2], 23.6%; in assay [4] it was 48.2%.
As for `COc1cc(C[C@H](C)[C@H](C)Cc2cc3c(cc2O)OCO3)c(O)cc1O` (relative stereo), the inhibition at 100 µM was 90.9% in [1], 11.7% in assay [2] and 68.2% in assay [4].
`C[C@@H]1[C@H]2c3cc4c(cc3O[C@@]35OCOC3=CC(=O)[C@H](C[C@H]1C)[C@@H]25)OCO4` [SAUCHINONE]: the results for the inhibition at 100 µM in assay [1] and in [2] were 10.7% and 11.8%, respectively. Also, the inhibition entry with Platelet [6] is “inactive”.
Turning to `CC(Cc1cc2c(cc1O)OCO2)C(C)C(=O)c1ccc2c(c1)OCO2` (stereo unspecified) [SAUCERNEOL G], the inhibition at 100 µM amounted to 94.1% in assay [1], 3.9% in [2] and 90.9% in assay [4]. In addition, the IC50 in [3] is 25.9 µM; in assay [5] it was 34.6 µM.
For `COc1cc(C[C@H](C)[C@H](C)Cc2cc3c(cc2O)OCO3)ccc1O` (relative stereo), the Activity in the assay on Platelet [7] is given as 66.1%.
On to `COc1cc(OC)c(C[C@H](C)[C@H](C)Cc2cc3c(cc2O)OCO3)cc1O` (relative stereo), for which the inhibition at 100 µM in assay [1] came out at 96.8%; in assay [2], 26.7%; in assay [4], 85.2%. The figures for the IC50 in assay [3] and in assay [5] were 29.4 µM and 30 µM, respectively.
As for `COc1cc(C[C@@H](C)[C@H](C)Cc2ccc(O)c(OC)c2)ccc1O` [(-)-DIHYDROGUAIARETICACID], the Activity in the assay with Platelet [7] was 76.4%.
Consider `COc1ccc([C@H]2O[C@@H](c3ccc(OC)c(OC)c3)[C@@H](C)[C@H]2C)cc1OC`, for which the inhibition at 100 µM in [1] was 19.4%; in assay [2], 94.4%; in assay [4], 51.8%. In addition, the IC50 in assay [8] stood at 9.1 µM.
`C[C@H](Cc1cc2c(cc1O)OCO2)[C@@H](C)Cc1cc2c(cc1O)OCO2`: the Activity with Platelet [7] amounted to 49.5%.
In the case of `COc1ccc([C@@H]2O[C@H](c3cc(OC)c4c(c3)OCO4)[C@@H](C)[C@@H]2C)cc1OC` (relative stereo), the figures for the inhibition at 100 µM in assay [1], in assay [2] and in assay [4] were 54.4%, 42% and 19.1%, respectively.
Taken in the same sequence, the figures for `COc1cc(O)c(C[C@H](C)[C@H](C)Cc2cc3c(cc2O)OCO3)cc1OC` (relative stereo) were 73%, 7% and 71.5%.
`COC1=CC(=O)C(C[C@H](C)[C@H](C)Cc2cc3c(cc2O)OCO3)=CC1=O` (relative stereo): the inhibition at 100 µM in assay [1] was found to be 98.7%; in assay [2] it was 92%; in assay [4], 90.4%. The concentration for half-maximal inhibition (IC50) turned out to be 61.7 µM in assay [8], 14 µM in assay [3] and 9.8 µM in [5].
In the case of `COC(=O)[C@H](c1ccccc1Cl)N1CCc2sccc2C1` [CLOPIDOGREL], the inhibition at 30 µM in the assay “cells” turned out to be 80.2%.
For `C/C=C/c1cc(OC)c2c(c1)[C@H](C)[C@@H](c1ccc(O)c(OC)c1)O2` [LICARIN A], the Activity in the assay on Platelet [7] was 66.8%.
In the case of `C=CCc1cc(OC)c(O[C@H](C)[C@H](OC(C)=O)c2cc(OC)c(OC)c(OC)c2)c(OC)c1`, the inhibition at 100 µM in assay [1] amounted to 93.5%; in assay [2], 68.1%; in [4], 84.7%. Moreover, the IC50 in assay [8] is 79.4 µM; in assay [3] it was 60.3 µM; in assay [5], 28.1 µM.
Take `C/C=C/c1cc(OC)c2c(c1)[C@H](C)[C@@H](c1ccc3c(c1)OCO3)O2` [(-)-LICARIN B]: the figures for the inhibition at 100 µM in assay [1], in assay [2] and in assay [4] were 42.5%, 5.3% and 86.7%, respectively. Moreover, the IC50 in assay [5] is 50.6 µM.
As to `C[C@@H]1O[C@@H](Oc2c(-c3ccc(O)c(O)c3)oc3cc(O)cc(O)c3c2=O)[C@H](O)[C@H](O)[C@H]1O` [QUERCITRIN], the inhibition at 100 µM came to 21.8% in assay [1], 6.8% in assay [2] and 83.1% in [4].
`COc1ccc([C@H]2O[C@@H](c3cc(OC)c4c(c3)OCO4)[C@H](C)[C@@H]2C)cc1OC` (relative stereo): the inhibition at 100 µM in [1] was 80.3%; in assay [2], 98.9%; in assay [4] it was 75.6%. For the same compound, the IC50 in assay [8] was found to be 37.2 µM; in [3], 85 µM; in assay [5], 56 µM.
For `CCCCCCCCCCCCCCCCCCNC(=O)OCC(COP(=O)([O-])OCC[n+]1ccsc1)OC` (stereo unspecified), the inhibition at 10 µM in assay [9] amounted to 94.8%.

A word on the IC50: it is the concentration needed to halve the response being measured.
